From PubChem BioAssay
Rows were chosen to be rich in hits. Some 5% of all compounds tested hit in one or more screens of this group.
CHOP UPR activ: apoptotic UPR (CHOP) activation; CHO-CHOP luciferase reporter, luminescence; percent of tunicamycin response over DMSO baseline; activation, % at 10 µM; 330,000 tested, 0.34% active; AID 449763;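 active means at 10 µM dose, activation of 40% or more, normalized to positive control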;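 further: 100% = tunicamycin at 10 µg/mL and 0% = DMSO alone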
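System: CHO-CHOP luciferase reporter cell line | Buffer or medium: F12 medium containing 10% fetal bovine serum | Doses: One dose, 10 µM in 0.5% DMSO | Times: 6 h compound exposure at 37 °C after overnight seeding | Signal: Luciferase luminescence | Read-out: % activation vs tunicamycin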
Beta cell apopt: blocks beta cell apoptosis; INS-1E cytokine-induced death, ATP luminescence, 48 h; percent of positive-control rescue, neutral wells zero; protection from apoptosis, % (concentration not given with the values); 300,000 tested, 0.8% active; AID 435005;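 active means Every replicate reaches about 75%, or at least half do and their mean reaches it too, limit read from the data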;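 further: 0% = cytokine-treated negative control wells and 100% = positive control rescue; higher means more ATP so stronger rescue from cytokine killing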
UPR XBP1 act: adaptive UPR (XBP1) activation; activation, % at 20 µM; 330,000 tested, 0.33% active; CHO-XBP1 luciferase reporter, IRE1-XBP1 UPR activation, luminescence; percent of tunicamycin response, DMSO as zero;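 active means versus positive control, 20 µM dose yields 30% or more activation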;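 further: 100% = tunicamycin at 10 µg/mL and 0% = DMSO only wells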
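Material: CHO cell line with stable XBP1 luciferase reporter; buffer or medium: F12 medium containing 10% fetal bovine serum; compound: single point, 20 µM final compound, 1% DMSO; incubation: 6 h treatment, 37 °C; measured by: glow luminescence from Steady-Glo reagent; evaluation: activation, % of tunicamycin; control set: tunicamycin high, DMSO low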
CSC inhib: blocks cancer stem cells | cancer stem cell-like cells viability, luminescence | inhibition, % at 7.5 µM | 300,000 tested, 1.1% active; in the data active means inhibition above about 75%; tested in HMLE shEcad cells
T cruzi repl: T. cruzi replication inhibition; 300,000 tested, 1.4% active; AID 1885; inhibition, % (no concentration beside the values); T. cruzi beta-gal in NIH3T3, luminescence, 90 h;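 active means mean inhibition across valid replicates above about 55%, limit read from the data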;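 further: signal also drops with host cell toxicity which is not excluded here; 0% = plate median of DMSO wells and 100% = zero luminescence signal; higher percent means less beta-gal luminescence so fewer parasites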
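Read-out: Parasite load inhibition, % | Test system: Mouse NIH/3T3 fibroblasts infected with β-gal-expressing T. cruzi Tulahuen C4 | Amount: 5,000 cells/well | Medium: DMEM, 2% fetal bovine serum | Signal: GalScreen β-gal luminescence, detergent lysis, 60 min | Timing: 3 h attach, ≥90 h co-culture | Also added: Tulahuen C4 trypomastigotes, 5000/well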
Mdm2 MdmX PPI: inhibitors of human Mdm2/MdmX interaction; inhibition, % at 8 µM; 330,000 tested, 3% active; SaOS-2 split-luciferase Mdm2/MdmX complementation, luminescence;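 active means inhibition of at least 50% at 8 µM in the primary screen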
Target sequence (O15151 whole entry, looked up): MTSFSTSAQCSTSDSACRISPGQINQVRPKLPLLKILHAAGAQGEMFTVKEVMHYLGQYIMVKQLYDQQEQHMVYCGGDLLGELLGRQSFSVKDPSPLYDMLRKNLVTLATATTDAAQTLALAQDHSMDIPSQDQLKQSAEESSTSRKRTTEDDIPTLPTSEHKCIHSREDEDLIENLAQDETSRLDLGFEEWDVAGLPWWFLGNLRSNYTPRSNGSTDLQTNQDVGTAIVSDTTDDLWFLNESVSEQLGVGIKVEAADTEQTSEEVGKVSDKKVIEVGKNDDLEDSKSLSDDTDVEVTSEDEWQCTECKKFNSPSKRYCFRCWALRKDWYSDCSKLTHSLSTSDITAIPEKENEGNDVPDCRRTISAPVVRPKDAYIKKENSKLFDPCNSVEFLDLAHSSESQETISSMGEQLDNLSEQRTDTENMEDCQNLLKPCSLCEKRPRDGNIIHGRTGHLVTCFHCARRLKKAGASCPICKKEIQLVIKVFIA
Target sequence (Q00987 whole entry, looked up): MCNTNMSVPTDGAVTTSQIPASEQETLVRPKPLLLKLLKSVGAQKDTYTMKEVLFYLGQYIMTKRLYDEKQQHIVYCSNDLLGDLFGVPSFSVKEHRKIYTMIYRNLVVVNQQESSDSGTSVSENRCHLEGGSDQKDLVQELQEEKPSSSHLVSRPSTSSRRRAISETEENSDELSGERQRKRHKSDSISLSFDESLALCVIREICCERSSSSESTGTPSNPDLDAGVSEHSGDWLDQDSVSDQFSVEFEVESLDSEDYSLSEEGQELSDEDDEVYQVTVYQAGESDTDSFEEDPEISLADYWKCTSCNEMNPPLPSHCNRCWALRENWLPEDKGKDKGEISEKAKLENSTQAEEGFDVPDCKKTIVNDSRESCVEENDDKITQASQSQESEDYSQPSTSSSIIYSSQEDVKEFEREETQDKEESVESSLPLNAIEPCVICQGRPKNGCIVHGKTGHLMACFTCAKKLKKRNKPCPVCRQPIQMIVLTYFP
Mdm2 MdmX conf: confirmation of human Mdm2/MdmX interaction inhibitors; inhibition, % at 8 µM; 10,000 tested, 55% active; shares compounds with Mdm2 MdmX PPI; AID 489028; Mdm2-MdmX binding, luminescent assay; in the data active means inhibition above about 40%
Full FLuc ctr: counter-screen for Mdm2/MdmX inhibitors: full-length luciferase | shares compounds with Mdm2 MdmX PPI | SaOS-2 full-length luciferase counterscreen, luminescence | inhibition, % at 8 µM | 6,200 tested, 77% active | AID 504607;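 active means mean inhibition at 8 µM reaching about 37%, which flags the compound as non-specific, limit read from the data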;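 further: p53-null SaOS-2 cells with luciferase driven by a doxycycline-inducible promoter; compound on cells about two nights before reading with doxycycline added after day one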
The depositor's hits bear a star; ? = inconclusive; . = not tested or not shown.

SMILES	CHOP UPR activ	Beta cell apopt	UPR XBP1 act	CSC inhib	T cruzi repl	Mdm2 MdmX PPI	Mdm2 MdmX conf	Full FLuc ctr
Cc1cc(C)nc(NC(=NCCc2c[nH]c3ccccc23)NC(=O)C(C)(C)C)n1	2	0	-1	4	61*	52*	17	.
COc1ccc(-c2nn(-c3ccccc3)cc2/C=N/NC(=O)c2ccc(Br)o2)cc1	-6	.	-8	24	21	68*	-38	.
CCOC(=O)C1=C(c2ccccc2)O/C(=C(\C(=O)OC)C(F)(F)F)S1	-3	-9	-1	0	17	14	.	.
Cc1cccc(C)c1NC(=O)CN1C(=O)S/C(=C\c2cccn2C)C1=O	1	-9	-1	-11	-4	80*	2	.
COc1ccc(OC)c(NC(=O)CCN2CCN(CCO)CC2)c1	-1	-2	-6	-33	-8	16	.	.
CCC1CCCCN1C(=O)CCc1nnc(C2CCCCC2)o1 (stereo not drawn)	4	-4	2	-8	4	-68	.	.
O=C(c1cc2c(s1)CCCC2)N1CCN(Cc2ccc3c(c2)OCO3)CC1	2	-6	2	.	27	30	.	.
Cc1cc(/C=C2/SC(=S)N(c3cccc(C(F)(F)F)c3)C2=O)c(C)n1-c1cccnc1	12	.	-1	53	33	38	.	.
CN(C)CCCN(C(=O)c1ccc(S(=O)(=O)N(C)Cc2ccccc2)cc1)c1nc2cc3c(cc2s1)OCO3	0	114*	1	7	34	57*	31	.
Nc1nc2ncc(-c3ccsc3)c(N)n2n1	-1	.	0	-7	-10	-16	.	.
O=[N+]([O-])c1cccc(-n2nnnc2CN2CCCC2)c1	0	0	0	-11	-4	-16	.	.
C=CCc1cccc(C2Nc3ccccc3C(=O)N2O)c1O (stereo not drawn)	0	4	-4	.	-7	72*	5	.
CCN(C(=O)CCC(=O)N(CC)c1ccccc1)c1ccccc1	-3	1	1	11	2	0	.	.
CCOC(=O)c1c(NC(C)=O)sc2c(OCCN(CC)CC)c(Br)ccc12	-1	56	-2	28	58*	55*	14	.
COc1ccc(C(=O)Nc2cc3c4c(c2)C(C)C(=O)N4CCC3)cc1OC (stereo not drawn)	2	2	0	-5	2	22	.	.
COc1ccc(-n2ncc3c(N4CCCCC4)ncnc32)cc1	-11	14	-9	-1	3	87*	86*	73*
O=C(C[C@H]1C/C=C\CC[C@@H](Cc2ccc(F)cc2)C(=O)O[C@@H](c2ccccc2)CNC1=O)N[C@@H](CO)Cc1ccccc1	0	4	1	-5	.	14	.	.
COc1ccc(NC(=O)c2nc[nH]c2C(=O)N[C@@H](C)C(=O)OC(C)(C)C)cc1	-2	2	-1	.	13	40	.	.
Cc1ccc(NC(=S)NCCC(c2ccccc2)c2ccccc2)c(C)c1	4	5	0	15	37	61*	4	.
CCC(C)Nc1nc(N)c([N+](=O)[O-])c(NCc2ccccc2)n1 (stereo not drawn)	1	-4	19	5	-4	47	.	.
COc1ccc2c(c1)c(=O)oc1cc(OCC(=O)NC3CC3)ccc12	3	1	-2	.	-4	53*	-18	.
CCOC(=O)CSC1=C(C#N)C(c2ccc(C)s2)CC(=O)N1 (stereo not drawn)	0	.	2	.	-43	61*	62*	67*
COc1ccc(C(=O)C2CCCN(Cc3cc(C)c(O)c(C)c3)C2)c(OC)c1 (stereo not drawn)	1	2	1	?	27	0	.	.
COc1ccc(C)cc1Nc1nc(N)c2cc(OC)c(OC)cc2n1	0	16	7	6	35	51*	15	.
COc1ccc(OC)c(N(/C(N)=N/c2nc(C)cc(C)n2)S(=O)(=O)c2ccc(NC(C)=O)cc2)c1	11	0	5	13	-5	63*	25	90*
SMILES	CHOP UPR activ	Beta cell apopt	UPR XBP1 act	CSC inhib	T cruzi repl	Mdm2 MdmX PPI	Mdm2 MdmX conf	Full FLuc ctr
COc1cc(/C=N/Nc2snc(SC)c2C#N)cc(OC)c1OC	26	35	9	-17	-10	70*	73*	43*
O=C(CN1C(=O)/C(=C\c2cccc(F)c2)Oc2ccccc21)N1CCN(c2ccccn2)CC1	1	0	0	-16	-3	42	.	.
CC(C)(C)c1ccc(Cn2c(=O)cnc3ccccc32)cc1	-6	13	-9	72	10	72*	77*	26
COc1cc(OC)cc(-c2c(C#Cc3ccsc3)c3cc(-c4ccc(N(C)C)nc4)ccc3n2C)c1	0	0	-3	10	.	17	.	.
O=S(=O)(c1ccc(Cl)c(C(F)(F)F)c1)N1CCN(CC(O)COCC2CCCO2)CC1 (stereo not drawn)	2	-2	0	-3	-4	9	.	.
CC(COc1ccc(C(C)C)cc1)NC(=O)c1ccc(Br)o1 (stereo not drawn)	0	6	-3	8	8	10	.	.
COc1ccccc1-c1nc(SCC(=O)NCC2CCCO2)c2c(=O)n(C)c(=O)n(C)c2n1 (stereo not drawn)	-2	4	0	-24	15	24	.	.
COc1cc(-c2cccc([C@H]3[C@@H]4C=CC[C@@H](C)[C@@H]4C(=O)N3Cc3ccccc3)c2)cc(OC)c1OC	4	.	10	.	.	83*	35	.
CCn1c(=O)c2c(cnn2C)c2ccccc21	-2	-17	2	-2	-9	81*	12	.
O=C(Nc1ccc(C(O)(C(F)(F)F)C(F)(F)F)cc1)c1ccc(Cl)c([N+](=O)[O-])c1	3	47	3	87*	21	55*	28	.
O=Cc1ccccc1OCCOc1ccccc1C=O	9	20	22	53	-25	51*	43*	91*
CC(=O)c1ccc(S(=O)(=O)Nc2cccc(-c3ccc4nncn4n3)c2)cc1	-2	1	2	4	-5	21	.	.
O=C(NCc1ccco1)c1nc2c(nnn2Cc2ccccc2Cl)c(=O)[nH]1	-1	10	-1	94*	10	88*	93*	21
